Measurements taken from PMC7114156 (Antiviral Research, 2009).

How the values were obtained:
[1] = test system: Huh7; test: Growth of Huh7, MTS; format: cell-based, human
Method in brief: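 Cells were plated in 96-well plates in medium holding serial dilutions of test compound, 1 nM to 10 μM, with DMSO ≤1% (v/v) final. Growth was read by MTS after 72 h at 37 °C: 2 h with reagent plus phenazine methosulfate, then A490. K and Imax came from a fit to a modified Hill equation. Vero cells are African Green monkey.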

[2] = test system: HeLa; test: Growth of HeLa; format: cell-based, human; details: 72 h
Method in brief: (§1)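 Cell lines carrying integrated viral genomes were plated in 96-well plates in medium with test compound. Growth was read by ATP luminescence (CellTiter-Glo) for HEK293 and WI38 VA13, and by MTS reduction (A490 after 2 h at 37 °C) for Namalwa, W12 20861, SiHa, Caski and HeLa. K and Imax came from a fit to a modified Hill equation.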

[3] = test system: adenovirus type 5; test: Adenovirus assay: adenovirus-5 replication in HFF cells, viral DNA by qPCR; format: cell-based; details: Ad5 in HFF cells, MOI 3, 72 h
[4] = test system: human keratinocyte (HKC); test: Growth of uninfected human keratinocytes; format: cell-based; details: 4 days
Method in brief: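 W12-20850 cells were seeded at 7.5 × 10^3 cells/well into 96-well plates containing test compound, 100 to 0.001 μM. Plates were held 4 days at 37 °C, 5% CO2. Growth was read by MTS (A490), and HPV16 DNA was then measured from the same cells. Uninfected human keratinocytes were run in parallel and read by MTS.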

[5] = test system: SiHa; test: Growth of SiHa; format: cell-based, human; details: 72 h
Method in brief: as §1

[6] = Growth of resting B cells, CTG; format: cell-based; details: human
Method in brief: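 Primary cells were plated in 96-well plates with serial dilutions of test compound, 3 nM to 100 μM, for 72 h at 37 °C. Read-out was CTG for resting B and CD4 T cells and MTS for PBMC, WI38 and HUVEC. Purity was 90–95% for B cells and 97% for CD4 cells. Activated PBMCs were stimulated with phytohemagglutinin plus IL2.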

[7] = Growth of uninfected HFF cells; format: cell-based, human; details: human, HFF cells (fibroblasts)
[8] = test system: HFF cells; test: Growth of uninfected HFF cells; format: cell-based, human
[9] = test system: HIV-1; test: HIV-1 infection in PBMCs; format: cell-based
[10] = test system: HPV; test: Viral DNA levels in the three HPV-infected cell lines; format: cell-based; details: read-out: K values, viral DNA levels
[11] = Homo sapiens, read-out: K, Growth, MTS

## O=C(N[C@@H]1CCCc2c1[nH]c1ccc(Cl)cc21)c1ccccn1 [GSK983, N-[(1R)-6-Chloro-2,3,4,9-tetrahydro-1H-carbazol-1-yl]-2-pyridinecarboxamide]
[1]; Homo sapiens, Huh-7, 72 h, read-out: K, growth, MTS
  EC50: 41 ± 10 nM
[1]; Huh7, liver epithelial, 72 h
  Imax, Growth, MTS: 26 ± 1%
[2]; HPV 18 integrated
  Imax, Growth, MTS: 50 ± 0.8%
[2]; [11]
  EC50: 20 ± 2 nM
[3]
  Imax, viral DNA by qPCR: 100%
[4]
  Imax, Growth, MTS: ∼100%
  K, Growth, MTS: 40,000 ± 11,800 nM
[5]; HPV16 integrated
  Imax, Growth, MTS: 39 ± 1.6%
[5]; [11]
  EC50: 37 ± 6 nM
[6]
  CC50 at 72 h: > 10000 nM
[7]
  CC50 at 72 h: 55000 nM
[8]; HFF, this experiment (Fig. 2), K ∼ CC50
  K, uninfected host cell growth, MTS: 35,500 nM
[8]; at concentrations below one micromolar
  Growth of the uninfected HFF, as measured by MTS: not inhibited
[9]; at concentrations below 1 μM
  Susceptibility of HIV: not susceptible
[9]; concentration range 1 nM to 100 μM
  Inhibition of HIV-1 infection in PBMCs: 50% inhibition in the micromolar range
[10]
  EC50: 2 to 5 nM
